This note sets out measurements from ChEMBL document CHEMBL1140876, “Synthesis and antibacterial property of quinolines with potent DNA gyrase activity” (2009).

≈ marks a conversion by molar mass, not a printed value. Calls of active or inactive are those of the source. The rule behind the calls is not given here.

A short description of assay [1]: Inhibition of DNA gyrase assessed as pBR322 DNA relaxation at 5 uM. The gist of the method: (§1)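 Relaxation without ATP: gyrase (60 nM) with supercoiled pBR322 DNA (6 nM) and drug at […] for 1 h at 37 °C; relaxation judged by gel. Ciprofloxacin, novobiocin and nalidixic acid comparators.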
Assay [2] can be described thus: Inhibition of DNA gyrase assessed as pBR322 DNA relaxation at 1 uM. The gist of the method: as §1
Assay [3] relates to Staphylococcus aureus. Nature of the assay: Antimicrobial activity against Staphylococcus aureus at 5 ug after 24 hrs by disk diffusion method. The format is functional. To be noted: read-out: IZ. The gist of the method:
(§2)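 Inoculum made in 0.85% saline against McFarland standard, swabbed evenly onto nutrient agar; sterile filter-paper discs set equidistant and loaded with equal volumes of drug at varying amounts; zone of inhibition measured after 24 h at 37 °C; ciprofloxacin reference.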

In assay [4] the test system is Klebsiella pneumoniae. As to the kind of experiment: Antimicrobial activity against Klebsiella pneumoniae at 20 ug after 24 hrs by disk diffusion method. In kind it is functional. To be noted: read-out: IZ. The gist of the method: as §2
On the technique in general: A growth-free zone around the sample is the usual read-out of agar diffusion tests.

The subject of assay [5] is Pseudomonas aeruginosa. Nature of the assay: Antimicrobial activity against Pseudomonas aeruginosa by broth microdilution assay. The format is functional. The gist of the method: (§3)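 Broth microdilution per NCCLS 1997 in 96-well plate; final inoculum 10^5 cfu/mL; incubated 35.7 °C in air 18–20 h; MIC read as lowest concentration with no visible growth.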
For orientation: In broth dilution the organism is exposed to a series of concentrations in liquid medium.

Assay [6] concerns Escherichia coli. Nature of the assay: Antimicrobial activity against Escherichia coli at 5 ug after 24 hrs by disk diffusion method. In kind it is functional. To be noted: read-out: IZ. The gist of the method: as §2
Assay [7] relates to Salmonella typhimurium. As to the kind of experiment: Antimicrobial activity against Salmonella Typhimurium at 5 ug after 24 hrs by disk diffusion method. In kind it is functional, Salmonella enterica subsp. enterica serovar Typhimurium. To be noted: Salmonella enterica, read-out: IZ. The gist of the method: as §2
For assay [8], the system named is Escherichia coli. Nature of the assay: Antimicrobial activity against Escherichia coli at 25 ug after 24 hrs by disk diffusion method. The format is functional. To be noted: read-out: IZ. The gist of the method: as §2
Assay [9] concerns Klebsiella pneumoniae. As to the kind of experiment: Antimicrobial activity against Klebsiella pneumoniae at 10 ug after 24 hrs by disk diffusion method. The format is functional. To be noted: read-out: IZ. The gist of the method:
as §2

The subject of assay [10] is Escherichia coli. As to the kind of experiment: Antimicrobial activity against Escherichia coli by broth microdilution assay. In kind it is functional. The gist of the method: as §3
Assay [11] has as its system Staphylococcus aureus. As to the kind of experiment: Antimicrobial activity against Staphylococcus aureus at 25 ug after 24 hrs by disk diffusion method. The format is functional. To be noted: read-out: IZ. The gist of the method: as §2
In assay [12] the test system is Staphylococcus aureus. As to the kind of experiment: Antimicrobial activity against Staphylococcus aureus by broth microdilution assay. The format is functional. The gist of the method: as §3
In assay [13] the test system is Pseudomonas aeruginosa. As to the kind of experiment: Antimicrobial activity against Pseudomonas aeruginosa at 10 ug after 24 hrs by disk diffusion method. To be noted: read-out: IZ. The format is functional. The gist of the method: as §2
The subject of assay [14] is Klebsiella pneumoniae. Nature of the assay: Antimicrobial activity against Klebsiella pneumoniae by broth microdilution assay. The format is functional. The gist of the method:
as §3

In assay [15] the test system is Klebsiella pneumoniae. As to the kind of experiment: Antimicrobial activity against Klebsiella pneumoniae at 15 ug after 24 hrs by disk diffusion method. In kind it is functional. To be noted: read-out: IZ. The gist of the method: as §2
Assay [16] in a line: Inhibition of DNA gyrase assessed as conversion of relaxed pBR322 to supercoiled form. The gist of the method: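 Supercoiling in 15 µL reactions: gyrase assay buffer, 150 ng relaxed pBR322, 2–3 µL purified DNA gyrase, 3 h at 37 °C (E. coli); stopped with 50% glycerol/0.25% bromophenol blue; 1% agarose in 1× TBE pH 8.3, 90 V 3 h; ethidium bromide stain; supercoiled band brightness by densitometry. Ciprofloxacin comparator.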

For assay [17], the system named is Salmonella typhimurium. As to the kind of experiment: Antimicrobial activity against Salmonella Typhimurium at 15 ug after 24 hrs by disk diffusion method. In kind it is functional, Salmonella enterica subsp. enterica serovar Typhimurium. To be noted: Salmonella enterica, read-out: IZ. The gist of the method: as §2
The test system of assay [18] is Pseudomonas aeruginosa. Nature of the assay: Antimicrobial activity against Pseudomonas aeruginosa at 25 ug after 24 hrs by disk diffusion method. To be noted: read-out: IZ. In kind it is functional. The gist of the method: as §2
Assay [19] relates to Staphylococcus aureus. Nature of the assay: Antimicrobial activity against Staphylococcus aureus at 20 ug after 24 hrs by disk diffusion method. In kind it is functional. To be noted: read-out: IZ. The gist of the method: as §2
Assay [20] concerns Salmonella typhimurium. Nature of the assay: Antimicrobial activity against Salmonella Typhimurium at 20 ug after 24 hrs by disk diffusion method. The format is functional, Salmonella enterica subsp. enterica serovar Typhimurium. To be noted: Salmonella enterica, read-out: IZ. The gist of the method:
as §2

In the next assay the test system is Salmonella typhi. Nature of the assay: Antimicrobial activity against Salmonella typhi by broth microdilution assay. In kind it is functional, Salmonella enterica subsp. enterica serovar Typhi. To be noted: Salmonella enterica. The gist of the method:
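Broth microdilution in 96-well plates following the NCCLS 1997 protocol. Final inoculum was 10^5 cfu/mL, with a control organism run alongside. Plates were incubated at 35.7 °C in air for 18–20 h. MIC is the lowest concentration with no visible growth.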

The test system of assay [21] is Bacillus subtilis. As to the kind of experiment: Antimicrobial activity against Bacillus subtilis at 25 ug after 24 hrs by disk diffusion method. The format is functional. To be noted: read-out: IZ. The gist of the method: as §2
Assay [22] has as its system Staphylococcus aureus. Nature of the assay: Antimicrobial activity against Staphylococcus aureus at 15 ug after 24 hrs by disk diffusion method. The format is functional. To be noted: read-out: IZ. The gist of the method: as §2
Assay [23] concerns Klebsiella pneumoniae. As to the kind of experiment: Antimicrobial activity against Klebsiella pneumoniae at 25 ug after 24 hrs by disk diffusion method. To be noted: read-out: IZ. The format is functional. The gist of the method:
as §2

Assay [24] deals with Bacillus subtilis. As to the kind of experiment: Antimicrobial activity against Bacillus subtilis at 20 ug after 24 hrs by disk diffusion method. To be noted: read-out: IZ. The format is functional. The gist of the method: as §2
Assay [25] deals with Pseudomonas aeruginosa. As to the kind of experiment: Antimicrobial activity against Pseudomonas aeruginosa at 5 ug after 24 hrs by disk diffusion method. The format is functional. To be noted: read-out: IZ. The gist of the method:
as §2

Assay [26] has as its system Bacillus subtilis. Nature of the assay: Antimicrobial activity against Bacillus subtilis by broth microdilution assay. In kind it is functional. The gist of the method: as §3
Assay [27] relates to Salmonella typhimurium. As to the kind of experiment: Antimicrobial activity against Salmonella Typhimurium at 25 ug after 24 hrs by disk diffusion method. The format is functional, Salmonella enterica subsp. enterica serovar Typhimurium. To be noted: Salmonella enterica, read-out: IZ. The gist of the method:
as §2

Assay [28] deals with Escherichia coli. As to the kind of experiment: Antimicrobial activity against Escherichia coli at 15 ug after 24 hrs by disk diffusion method. The format is functional. To be noted: read-out: IZ. The gist of the method: as §2
The test system of assay [29] is Bacillus subtilis. As to the kind of experiment: Antimicrobial activity against Bacillus subtilis at 15 ug after 24 hrs by disk diffusion method. The format is functional. To be noted: read-out: IZ. The gist of the method: as §2
Assay [30] has as its system Escherichia coli. As to the kind of experiment: Antimicrobial activity against Escherichia coli at 20 ug after 24 hrs by disk diffusion method. In kind it is functional. To be noted: read-out: IZ. The gist of the method: as §2
In assay [31] the test system is Escherichia coli. As to the kind of experiment: Antimicrobial activity against Escherichia coli at 10 ug after 24 hrs by disk diffusion method. In kind it is functional. To be noted: read-out: IZ. The gist of the method: as §2
Assay [32] concerns Pseudomonas aeruginosa. As to the kind of experiment: Antimicrobial activity against Pseudomonas aeruginosa at 15 ug after 24 hrs by disk diffusion method. In kind it is functional. To be noted: read-out: IZ. The gist of the method:
as §2

Assay [33] has as its system Pseudomonas aeruginosa. Nature of the assay: Antimicrobial activity against Pseudomonas aeruginosa at 20 ug after 24 hrs by disk diffusion method. To be noted: read-out: IZ. In kind it is functional. The gist of the method: as §2
Assay [34] relates to Klebsiella pneumoniae. Nature of the assay: Antimicrobial activity against Klebsiella pneumoniae at 5 ug after 24 hrs by disk diffusion method. To be noted: read-out: IZ. The format is functional. The gist of the method: as §2
The subject of assay [35] is Escherichia coli. As to the kind of experiment: Inhibition of DNA gyrase gene expression in Escherichia coli assessed as decrease in band intensity by RT-PCR amplification. The gist of the method: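 E. coli treated with drug; total RNA from cells sampled up to 24 h; 2 µg RNA to cDNA with MMLV reverse transcriptase; gyrase gene PCR (94 °C 4 min initial denaturation, 72 °C 7 min final extension); products on agarose gel, band intensity normalized to GAPDH; untreated cells as negative control.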

Assay [36] concerns Staphylococcus aureus. As to the kind of experiment: Antimicrobial activity against Staphylococcus aureus at 10 ug after 24 hrs by disk diffusion method. The format is functional. To be noted: read-out: IZ. The gist of the method: as §2
Assay [37] concerns Salmonella typhimurium. As to the kind of experiment: Antimicrobial activity against Salmonella Typhimurium at 10 ug after 24 hrs by disk diffusion method. The format is functional, Salmonella enterica subsp. enterica serovar Typhimurium. To be noted: Salmonella enterica, read-out: IZ. The gist of the method:
as §2

In the case of `CO[C@@H]1[C@@H](OC(N)=O)[C@@H](O)[C@H](Oc2ccc3c(O)c(NC(=O)c4ccc(O)c(CC=C(C)C)c4)c(=O)oc3c2C)OC1(C)C`, in assay [1], the outcome was inactive. In addition, the outcome in [2] was Active.
Usually MIC50 stands for the lowest concentration that inhibits either 50% of growth or 50% of the strains tested, depending on the study. Usually MIC90 stands for an inhibitory concentration at the 90% level, which refers to growth in some studies and to a panel of isolates in others. Lower therefore signals higher susceptibility. With `Cn1c(=O)c2cc3n(c2n(C)c1=O)CC1C3Nc2ccc(Cl)cc2C1(C)C` (centres undefined), the zone of inhibition at 5 µg/disc with Staphylococcus aureus [3] was determined as 20 mm; in the assay on Escherichia coli [6], 10 mm; with Salmonella typhimurium [7], 10 mm; in the assay with Pseudomonas aeruginosa [25], 10 mm; in the assay on Klebsiella pneumoniae [34], 20 mm. Besides, the zone of inhibition at 20 µg/disc in the assay on Klebsiella pneumoniae [4] was found to be 34 mm; with Staphylococcus aureus [19], 30 mm; in the assay with Salmonella typhimurium [20] it was 22 mm; in the assay on Bacillus subtilis [24], 7 mm; with Escherichia coli [30], 20 mm; with Pseudomonas aeruginosa [33], 20 mm. Also, the MIC50 with Pseudomonas aeruginosa [5] came to 0.125 µg/mL (≈ 0.325 µM); against Escherichia coli [10], 0.06 µg/mL (≈ 0.156 µM); in the assay with Staphylococcus aureus [12], 0.25 µg/mL (≈ 0.65 µM); in the assay on Klebsiella pneumoniae [14], 0.125 µg/mL (≈ 0.325 µM); in the assay with Salmonella typhi it was 0.09 µg/mL (≈ 0.234 µM); against Bacillus subtilis [26], 0.25 µg/mL (≈ 0.65 µM). For the same compound, the MIC90 with Pseudomonas aeruginosa [5] stood at 1 µg/mL (≈ 2.6 µM); against Escherichia coli [10] it was 0.25 µg/mL (≈ 0.65 µM); with Klebsiella pneumoniae [14], 2 µg/mL (≈ 5.2 µM); against Salmonella typhi it was 0.15 µg/mL (≈ 0.39 µM); in the assay with Bacillus subtilis [26] it was 1.2 µg/mL (≈ 3.12 µM). The zone of inhibition at 25 µg/disc in the assay on Escherichia coli [8] was 23 mm; in the assay on Staphylococcus aureus [11], 36 mm; in the assay with Pseudomonas aeruginosa [18], 23 mm; in the assay with Bacillus subtilis [21], 9 mm; in the assay with Klebsiella pneumoniae [23], 36 mm; in the assay on Salmonella typhimurium [27] it was 24 mm. The zone of inhibition at 10 µg/disc stood at 26 mm in the assay with Klebsiella pneumoniae [9]; 14 mm with Pseudomonas aeruginosa [13]; 16 mm in the assay on Escherichia coli [31]; 24 mm in the assay with Staphylococcus aureus [36]; 16 mm in the assay on Salmonella typhimurium [37]. Besides, the zone of inhibition at 15 µg/disc with Klebsiella pneumoniae [15] is 30 mm; in the assay with Salmonella typhimurium [17], 18 mm; in the assay with Staphylococcus aureus [22] it was 26 mm; in the assay with Escherichia coli [28], 18 mm; in the assay on Bacillus subtilis [29], 6 mm; in the assay on Pseudomonas aeruginosa [32], 16 mm. Further, the result (in [16]; in assay [2]; with Escherichia coli [35]) was Active.
